From ChEMBL document CHEMBL3877250, “Design, synthesis, and biological evaluation of (2E)-(2-oxo-1, 2-dihydro-3H-indol-3-ylidene)acetate derivatives as anti-proliferative agents through ROS-induced cell apoptosis” (Eur J Med Chem, 2016)

Experiments:
[1] = Antitumor activity against human HepG2 cells assessed as growth inhibition at 20 uM after 72 hrs by CCK-8 assay; assay type: functional; conditions: HepG2, 72 h, read-out: GI
How it was run: (§1)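 Cells kept in RPMI 1640 with 10% heat-inactivated fetal calf serum and 1% streptomycin/penicillin at 37 °C, 5% CO2. After compound exposure, CCK-8 was added and cells were incubated 4 h at 37 °C, then absorbance was read at 450 nm. Viability is relative to untreated cells (100%). IC50 comes from nonlinear regression, mean of three separate determinations. Single-concentration screen at 20 µM.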

[2] = Cytotoxicity against human Saos2 cells assessed as growth inhibition at 20 uM after 72 hrs by CCK-8 assay; assay type: functional; conditions: SAOS-2, 72 h, read-out: GI; how it was run: as §1
[3] = Cytotoxicity against human HL60 cells after 72 hrs by CCK-8 assay; assay type: functional, cell-based; conditions: HL-60, 72 h; how it was run: as §1
[4] = Cytotoxicity against human HL60 cells assessed as growth inhibition at 20 uM after 72 hrs by CCK-8 assay; assay type: functional; conditions: HL-60, 72 h, read-out: GI; how it was run: as §1
[5] = Cytotoxicity against human L02 cells after 72 hrs by CCK-8 assay; assay type: toxicity, cell-based; how it was run: as §1
[6] = Cytotoxicity against human L02 cells assessed as growth inhibition at 20 uM after 72 hrs by CCK-8 assay; assay type: toxicity, cell-based; conditions: read-out: GI; how it was run: as §1
[7] = Cytotoxicity against human SK-BR-3 cells assessed as growth inhibition at 20 uM after 72 hrs by CCK-8 assay; assay type: functional; conditions: SK-BR-3, 72 h, read-out: GI; how it was run: as §1
[8] = Cytotoxicity against human OVCAR3 cells assessed as growth inhibition at 20 uM after 72 hrs by CCK-8 assay; assay type: functional; conditions: OVCAR-3, 72 h, read-out: GI; how it was run: as §1
[9] = Cytotoxicity against human SW480 cells assessed as growth inhibition at 20 uM after 72 hrs by CCK-8 assay; assay type: functional; conditions: SW480, 72 h, read-out: GI; how it was run: as §1
[10] = Cytotoxicity against human MDA-MB-231 cells assessed as growth inhibition at 20 uM after 72 hrs by CCK-8 assay; assay type: functional; conditions: MDA-MB-231, 72 h, read-out: GI; how it was run: as §1
[11] = Cytotoxicity against human HCT116 cells assessed as growth inhibition at 20 uM after 72 hrs by CCK-8 assay; assay type: functional; conditions: HCT-116, 72 h, read-out: GI; how it was run: as §1
[12] = Cytotoxicity against human L02 cells; assay type: toxicity, cell-based
[13] = Cytotoxicity against human OVCAR3 cells after 72 hrs by CCK-8 assay; assay type: functional, cell-based; conditions: OVCAR-3, 72 h; how it was run: as §1
[14] = Cytotoxicity against human MDA-MB-231 cells after 72 hrs by CCK-8 assay; assay type: functional, cell-based; conditions: MDA-MB-231, 72 h; how it was run: as §1
[15] = Cytotoxicity against human HepG2 cells after 72 hrs by CCK-8 assay; assay type: functional, cell-based; conditions: HepG2, 72 h; how it was run: as §1
[16] = Cytotoxicity against human Saos2 cells after 72 hrs by CCK-8 assay; assay type: functional, cell-based; conditions: SAOS-2, 72 h; how it was run: as §1
[17] = Cytotoxicity against human SK-BR-3 cells after 72 hrs by CCK-8 assay; assay type: functional, cell-based; conditions: SK-BR-3, 72 h; how it was run: as §1
[18] = Cytotoxicity against human HCT116 cells after 72 hrs by CCK-8 assay; assay type: functional, cell-based; conditions: HCT-116, 72 h; how it was run: as §1
[19] = Cytotoxicity against human SW480 cells after 72 hrs by CCK-8 assay; assay type: functional, cell-based; conditions: SW480, 72 h; how it was run: as §1

Row | Structure (SMILES) | inhibition of growth at 20 µM [1] [%] | inhibition of growth at 20 µM [2] [%] | IC50 [3] [µM] | inhibition of growth at 20 µM [4] [%] | IC50 at 72 h [5] [µM] | inhibition at 72 h, 20 µM [6] [%] | inhibition of growth at 20 µM [7] [%] | inhibition of growth at 20 µM [8] [%] | inhibition of growth at 20 µM [9] [%] | inhibition of growth at 20 µM [10] [%] | inhibition of growth at 20 µM [11] [%] | IC50 [12] [µM] | IC50 [13] [µM] | IC50 [14] [µM] | IC50 [15] [µM] | IC50 [16] [µM] | IC50 [17] [µM] | IC50 [18] [µM] | IC50 [19] [µM]
1 | CC(C)(C)OC(=O)CC1C(=O)Nc2ccccc21 (stereo not drawn) | 1.2 | 1.5 | > 100 | 0.5 | > 100 | 0.1 | 22.6 | 6.4 | 8.8 | 3.7 | 1.7 |  |  |  |  |  |  |  | 
2 | COc1ccc2c(c1)NC(=O)/C2=C/C(=O)OC(C)(C)C | 88.3 | 83.2 | 9.15 | 91.6 | 4.34 | 63.6 | 87 | 57.9 | 78.8 | 87.1 | 89.5 |  |  |  |  |  |  |  | 
3 | O=C(O)/C=C1/C(=O)Nc2ccccc21 | 3 | 8.9 | > 100 | 0.9 | > 100 | 3.3 | 17.9 | 13.4 | 6.4 | 1 | -0.7 |  |  |  |  |  |  |  | 
4 | CC(C)(C)OC(=O)/C=C1/C(=O)N(Cc2ccccc2)c2ccccc21 | 88 | 82.1 | 13.8 | 91.7 | 5.03 | 62 | 88 | 58.9 | 78.4 | 87.1 | 87.9 |  |  |  |  |  |  |  | 
5 | CC(C)c1ccc2c(c1)/C(=C\C(=O)OC(C)(C)C)C(=O)N2 | 90.5 | 82.8 | 5.29 | 94.4 | 3.36 | 63.8 | 88.5 | 59.7 | 78.5 | 87.7 | 89.4 |  |  |  |  |  |  |  | 
6 | CCCCc1ccc2c(c1)/C(=C\C(=O)OC(C)(C)C)C(=O)N2 | 90.3 | 84.2 | 6.19 | 94.7 | 4.4 | 63.7 | 87.8 | 60.2 | 78.3 | 87.7 | 89 |  |  |  |  |  |  |  | 
7 | CC(C)(C)OC(=O)/C=C1/C(=O)Nc2ccc([N+](=O)[O-])cc21 | 88.2 | 82.8 | 9.86 | 86.6 | 3.82 | 62 | 87.9 | 55.6 | 77.9 | 86.9 | 88.1 |  |  |  |  |  |  |  | 
8 | CCOC(=O)/C=C1/C(=O)Nc2ccccc21 | 90.2 | 81.4 | 4.83 | 77.7 | 4.23 | 63.9 | 85.5 | 57.3 | 78.3 | 86.9 | 89.3 |  |  |  |  |  |  |  | 
9 | Cc1c(Cl)ccc2c1NC(=O)/C2=C/C(=O)OC(C)(C)C | 69.7 | 82.6 | 3.64 | 82.9 | 6.26 | 64.3 | 87.9 | 57.4 | 77.2 | 87.3 | 89.9 |  |  |  |  |  |  |  | 
10 | CC(C)(C)OC(=O)/C=C1/C(=O)Nc2ccc(OC(F)(F)F)cc21 | 88.4 | 80.1 | 4.48 | 95.9 | 4.04 | 61.3 | 88.1 | 59 | 77.8 | 86.9 | 87.7 |  |  |  |  |  |  |  | 
11 | CC(C)(C)OC(=O)/C=C1/C(=O)Nc2ccc(Cl)cc21 | 87.1 | 82.3 | 3.16 | 94.9 | 4.72 | 63.3 | 87.6 | 59.4 | 78.5 | 87.6 | 89.7 | 6.18 | 19 | 3.11 | 8.99 | 6.51 | 6.48 | 5.5 | 5.49
12 | COc1ccc2c(c1)/C(=C\C(=O)OC(C)(C)C)C(=O)N2 | 90.1 | 82 | 6.19 | 94.2 | 3.82 | 63.7 | 87.7 | 59 | 78.7 | 87.6 | 89.6 |  |  |  |  |  |  |  | 
13 | CN1C(=O)/C(=C/C(=O)OC(C)(C)C)c2ccccc21 | 88.4 | 81.9 | 2.76 | 94.7 | 4.32 | 61.4 | 87.6 | 57.1 | 77.8 | 86.6 | 87.5 | 12.2 |  |  |  |  |  |  | 
14 | CC(C)(C)OC(=O)/C=C1/C(=O)Nc2c(Cl)cccc21 | 88.1 | 82.4 | 6.12 | 93.7 | 4.8 | 64 | 88.2 | 59.3 | 78 | 87.4 | 89.5 |  |  |  |  |  |  |  | 
